Sampled rows, rich in hits. Any-hit rate of the full collection: about 5%.
CHOP UPR activ: activators of apoptotic CHOP UPR arm, primary screen, cell-based, CHO-CHOP luciferase reporter, luminescence, uHTS; UPR activation; percent of tunicamycin response over DMSO baseline; actives 0.34% (n = 330,000); activation, % at 10 µM;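 active means at 10 µM dose, activation of 40% or more, normalized to positive control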;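 further: 100% = tunicamycin at 10 µg/mL and 0% = DMSO alone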
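Assay system: CHO-CHOP cells, stable luciferase reporter of PERK-eIF2a-CHOP signalling / Buffer or medium: F12 plus 10% serum / Compound dosing: one dose, 10 µM in 0.5% DMSO / Times: 6 h compound treatment, 37 °C / Technique: luciferase luminescence / Read-out: % reporter activation, DMSO baseline versus tunicamycin full activation / Benchmarks: tunicamycin and DMSO controls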
CSC inhib: cancer stem cell viability inhibitors, primary screen, luminescence | cancer stem cell-like cells viability | inhibition, % at 7.5 µM | actives 1.1% (n = 300,000) | AID 2717, 2010; in the data active means inhibition above about 75%; inconclusive means no clear call, values can overlap the other calls; tested in HMLE shEcad cells
Mdm2-MdmX inh: inhibitors of human Mdm2-MdmX association, primary screen, cell-based, luminescence, split luciferase, SaOS-2, uHTS. Protein Mdm4 (Homo sapiens) + E3 ubiquitin-protein ligase Mdm2 (Homo sapiens), …. SaOS-2 split-luciferase Mdm2/MdmX complementation. inhibition, % at 8 µM. actives 3% (n = 330,000). AID 485346, 2010;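 active means inhibition of at least 50% at 8 µM in the primary screen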
Target sequence (O15151 whole entry, looked up): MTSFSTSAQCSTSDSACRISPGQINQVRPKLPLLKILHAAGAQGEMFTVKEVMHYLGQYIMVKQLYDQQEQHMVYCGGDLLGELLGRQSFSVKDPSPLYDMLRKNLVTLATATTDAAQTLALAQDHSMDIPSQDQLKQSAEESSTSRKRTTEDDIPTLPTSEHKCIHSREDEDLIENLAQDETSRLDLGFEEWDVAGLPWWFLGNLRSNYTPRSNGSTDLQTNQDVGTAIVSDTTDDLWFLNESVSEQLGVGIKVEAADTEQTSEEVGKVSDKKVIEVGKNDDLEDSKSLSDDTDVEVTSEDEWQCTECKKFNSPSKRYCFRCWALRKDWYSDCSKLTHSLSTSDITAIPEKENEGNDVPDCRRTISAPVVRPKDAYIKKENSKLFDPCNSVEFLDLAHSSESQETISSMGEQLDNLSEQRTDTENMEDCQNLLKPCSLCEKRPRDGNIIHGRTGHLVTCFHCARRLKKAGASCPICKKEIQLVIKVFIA
Target sequence (Q00987 whole entry, looked up): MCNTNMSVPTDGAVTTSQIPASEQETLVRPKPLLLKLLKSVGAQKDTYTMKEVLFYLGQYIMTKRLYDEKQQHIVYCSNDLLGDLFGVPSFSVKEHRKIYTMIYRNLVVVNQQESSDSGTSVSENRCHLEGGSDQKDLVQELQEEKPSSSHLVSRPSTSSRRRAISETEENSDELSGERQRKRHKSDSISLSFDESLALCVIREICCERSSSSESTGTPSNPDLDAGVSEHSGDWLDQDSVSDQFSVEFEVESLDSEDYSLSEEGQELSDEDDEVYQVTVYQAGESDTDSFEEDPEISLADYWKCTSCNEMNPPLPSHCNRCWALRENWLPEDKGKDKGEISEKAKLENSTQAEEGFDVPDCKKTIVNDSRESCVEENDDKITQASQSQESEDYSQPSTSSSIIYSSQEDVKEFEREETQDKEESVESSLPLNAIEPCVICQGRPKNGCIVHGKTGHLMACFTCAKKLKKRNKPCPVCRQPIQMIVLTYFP
UPR XBP1 act: activators of adaptive XBP1 UPR arm, primary screen, cell-based, CHO-XBP1 luciferase reporter, luminescence, uHTS; IRE1-XBP1 UPR activation; percent of tunicamycin response, DMSO as zero; activation, % at 20 µM; actives 0.33% (n = 330,000); AID 463104, 2010;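 active means versus positive control, 20 µM dose yields 30% or more activation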;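 further: 100% = tunicamycin at 10 µg/mL and 0% = DMSO only wells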
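Signal: luciferase luminescence; Assay system: CHO-XBP1 luciferase reporter cells; Amount: one thousand reporter cells per well; Dosing: 20 µM single concentration, DMSO 1%; Benchmarks: high control tunicamycin 10 µg/mL final, low control DMSO vehicle only; Schedule: 6 h compound exposure at 37 °C, 5% CO2; Evaluation: percent activation relative to tunicamycin reference.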
Beta cell apopt: inhibitors of cytokine-induced beta cell apoptosis, primary screen, luminescence; INS-1E cytokine-induced death, ATP luminescence, 48 h; percent of positive-control rescue, neutral wells zero; protection from apoptosis, % (test concentration not listed); actives 0.8% (n = 300,000); AID 435005, 2010;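 active means Every replicate reaches about 75%, or at least half do and their mean reaches it too, limit read from the data; inconclusive means At least half of replicates reach the limit but their mean does not; inactive means Under half of replicates reach the limit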;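 further: 0% = cytokine-treated negative control wells and 100% = positive control rescue; higher means more ATP so stronger rescue from cytokine killing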
T cruzi repl: inhibitors of intracellular T. cruzi growth, primary screen, luminescence, NIH3T3 host cells | inhibition, % (concentration not given with the values) | T. cruzi beta-gal in NIH3T3, 90 h | actives 1.4% (n = 300,000);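 active means mean inhibition across valid replicates above about 55%, limit read from the data; inconclusive means mean below that limit but half or more replicates reach it; inactive means mean below it, under half of replicates reach it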;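 further: signal also drops with host cell toxicity which is not excluded here; 0% = plate median of DMSO wells and 100% = zero luminescence signal; higher percent means less beta-gal luminescence so fewer parasites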
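Assay system: NIH/3T3 host cells with β-galactosidase reporter T. cruzi; input: 5,000 host fibroblasts per well; compound: single 50 nL compound addition per well in DMSO; timing: ≥90 h infection period, 3 h prior cell attachment; measured by: GalScreen β-gal luminescence, detergent lysis, 60 min; evaluation: percent inhibition of parasite-derived β-gal signal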
Starred values were filed as active, the others as inactive; ? = inconclusive; / = no result shown.

SMILES	CHOP UPR activ	CSC inhib	Mdm2-MdmX inh	UPR XBP1 act	Beta cell apopt	T cruzi repl
CCOc1ccc(-n2c(SCc3nc(-c4cccs4)no3)nnc2-c2ccncc2)cc1	1.1	/	-2.5	-5.6	/	64.2*
CC1(C)CC(=O)C2=C(C1)NC1=C(C(=O)c3ccccc31)C2c1ccccc1 (centres undefined)	2.0	-9.5	0.5	-2.0	5.2	22.1
CCN(CC)CCN(C(=O)c1ccc2c(c1)OCCO2)c1nc2cc3c(cc2s1)OCO3	-0.7	-1.5	1.6	-5.6	-0.3	35.4
COCC(C)n1c(SCc2ccc(OC)c(F)c2)nc2ccccc2c1=O (centres undefined)	/	/	/	/	/	58.9*
CCn1nc(NC(=O)Cc2ccc(OC)cc2)c2cc3cccc(C)c3nc21	0.6	7.0	3.8	-2.3	0.5	0.4
COc1ccccc1/C=N/NC(=O)c1c(-c2ccccc2)noc1C	0.1	21.3	4.8	-5.4	-13.1	-5.0
O=C(NCc1ccc(Cl)s1)C1CCC(=O)N(CCc2cccc(F)c2)C1 (centres undefined)	-0.3	-7.0	-3.6	1.0	-0.2	9.1
CCCC(=O)NC(=S)Nc1cccc(Cl)c1N1CCCCC1	1.2	/	30.7	6.8	0.5	1.1
CCOCCCN(C)C1CCN(C(=O)c2oc3ccccc3c2NC(=O)c2ccc(F)cc2)CC1	2.3	8.8	1.7	-1.6	-2.7	56.4*
Nc1c(C(=O)Nc2ccc3c(c2)OCCO3)nnn1Cc1cccc(Br)c1	4.8	77.0*	-75.1	23.5	1.5	-8.5
Cc1ccc(-c2csc(N=C(N)N)n2)c(C)c1	3.6	-2.9	-3.9	1.5	27.5	60.1*
Nc1nc(=S)c2ncn([C@@H]3O[C@H](CO)[C@@H](O)[C@H]3O)c2[nH]1	-0.7	97.8*	27.0	-6.1	11.6	/
C/C(=N\NC(=O)c1nnn(-c2nonc2N)c1CN(C)c1ccccc1)c1ccccn1	/	105.0*	/	/	86.0*	31.0
Cc1cccc(NC(=O)Nc2ccncc2)c1	2.4	-6.4	3.4	-0.4	7.3	65.3*
Cc1ccc(S(=O)(=O)NCc2cccnc2)cc1C(=O)N1CCCC1	1.9	-21.1	15.6	0.3	4.9	-6.7
COc1ccc(C(=O)N/N=C(\C)Cn2cnc([N+](=O)[O-])n2)cc1	4.3	8.8	2.3	-0.7	10.7	55.9*
O=C(Nc1c(-c2ccccc2)nc2ccccn12)c1cccc(F)c1	0.6	4.1	18.9	-4.6	-5.5	-1.0
NNc1nc(-c2ccccc2)cc(-c2ccccc2O)n1	0.0	30.5	44.7	2.1	79.1*	39.9
O=S1(=O)N=C2CCCCCN2C(c2ccc(Br)cc2)N1 (centres undefined)	0.0	16.1	-3.2	1.3	0.7	4.1
COC(=O)c1ccc(C(=O)OC)c(NC(=O)C2CCCO2)c1 (centres undefined)	0.7	-9.7	9.2	-3.9	-5.0	-3.1
COc1cccc(C(CC(=O)Nc2cccc3ccccc23)NC(=O)c2ccccc2)c1 (centres undefined)	2.2	10.6	20.3	-1.2	5.9	-7.8
COC(=O)c1ccc(OC)c(CN2CCCN(Cc3ccc(F)cc3)S2(=O)=O)c1	0.0	22.4	6.9	-2.0	1.3	56.9*
CCOc1ccc(/C=N/n2cc(-c3ccccc3)[nH]c2=S)cc1	36.0	0.8	-40.1	4.6	34.4	72.9*
O=C(c1c[nH]c(C(=O)N2CCN(c3ccccc3F)CC2)c1)c1cccc(Cl)c1Cl	/	/	/	/	/	60.3*
CC1CCc2c(sc3nc(CN4CCOCC4)nc(Sc4ccccc4)c23)C1 (centres undefined)	2.4	84.3*	5.2	1.5	-9.7	21.8
SMILES	CHOP UPR activ	CSC inhib	Mdm2-MdmX inh	UPR XBP1 act	Beta cell apopt	T cruzi repl
CCc1cccc2c(C(=O)COC(=O)c3ccc(O)cc3)c[nH]c12	4.7	40.3	10.1	0.0	0.4	55.7*
COc1ccccc1NC(=S)NC1CCCCCCCCCCC1	1.1	19.9	49.9	3.0	76.7*	53.7
COc1cccc(-c2cc(=O)c3cc(NC(=O)c4ccc(Cl)cc4)ccc3[nH]2)c1	-0.8	-26.9	42.7	-3.0	-7.1	-12.3
COc1cc([N+](=O)[O-])cc(/C=C2/SC(=S)N(Cc3ccccc3)C2=O)c1O	/	92.2*	/	/	17.4	10.6
COc1cccc(NC(=O)c2cccc(C(=O)Nc3cccc(OC)c3)n2)c1	2.2	-4.6	17.3	-4.9	3.9	-4.8
Cc1cc(O)c(S(=O)(=O)c2ccccc2)c(C)c1NS(=O)(=O)c1ccccc1	3.2	/	7.9	3.3	-10.6	16.2
c1ccc(C2(Cn3ccc4ccccc43)OCCO2)cc1	0.7	11.0	12.4	-1.5	113.6*	-12.2
N#Cc1ccc(-c2ccc(OCC(O)CN3CCCCC3)cc2)cc1 (centres undefined)	0.6	-3.0	-30.6	2.5	-0.7	61.9*
O=C(CSc1nnc(-c2ccccc2)c2ccccc12)NCC1CCCO1 (centres undefined)	0.2	/	-9.3	-2.3	0.4	-7.5
CCCC(C)c1nnc(NC(=O)COc2ccc3c(c2)OCO3)s1 (centres undefined)	-0.6	85.3*	4.6	3.7	1.4	-3.8
CC12CCC(C/C1=N\N=C1\NC(=O)/C(=C\c3ccc(Cl)cc3)S1)C2(C)C (centres undefined)	6.0	122.1*	26.6	11.8	5.8	32.5
Nc1ccccc1Nc1cc(-c2cccc(Cl)c2)nn1-c1ccccc1	3.9	47.2	-18.5	-0.9	4.0	57.1*
O=C(COc1ncnc2cc([N+](=O)[O-])ccc12)NC(=O)NC1CCCCC1	-2.8	-5.8	8.9	-1.7	-4.3	67.0*
CC1=C(C(N)=O)C(c2cccs2)n2nc(-c3cccc(C)c3)nc2N1 (centres undefined)	-1.2	3.8	26.8	-1.3	-5.1	-0.2
CCc1ccc2[nH]c(=O)c(CN(Cc3ccccc3)C(=O)Nc3ccccc3OC)cc2c1	1.3	18.2	32.0	4.6	10.9	66.1*
COc1cccc(CN(Cc2ccco2)C(c2ccc(F)cc2)c2nnnn2C(C)(C)C)c1 (centres undefined)	-0.7	64.8	6.6	-2.2	15.1	33.5
CC(C)CCOc1ccc(Cl)cc1CN1CCOCC1	1.0	54.9	-29.8	2.2	3.6	20.5

Compound activity deposited in PubChem BioAssay by several laboratories.
